# From ChEMBL document CHEMBL3877250, “Design, synthesis, and biological evaluation of (2E)-(2-oxo-1, 2-dihydro-3H-indol-3-ylidene)acetate derivatives as anti-proliferative agents through ROS-induced cell apoptosis” (Eur J Med Chem, 2016)
# What was measured:
# [1] = Cytotoxicity against human MDA-MB-231 cells assessed as growth inhibition at 20 uM after 72 hrs by CCK-8 assay; type: functional; conditions: MDA-MB-231, 72 h, read-out: GI
# Summary of the method: (§1)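 Cells kept in RPMI 1640 with 10% heat-inactivated fetal calf serum and 1% streptomycin/penicillin at 37 °C, 5% CO2. After compound exposure, CCK-8 was added and cells were incubated 4 h at 37 °C, then absorbance was read at 450 nm. Viability is relative to untreated cells (100%). IC50 comes from nonlinear regression, mean of three separate determinations. Single-concentration screen at 20 µM.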
# [2] = Cytotoxicity against human SK-BR-3 cells assessed as growth inhibition at 20 uM after 72 hrs by CCK-8 assay; type: functional; conditions: SK-BR-3, 72 h, read-out: GI; summary of the method: as §1
# [3] = Cytotoxicity against human SK-BR-3 cells after 72 hrs by CCK-8 assay; type: functional, cell-based; conditions: SK-BR-3, 72 h; summary of the method: as §1
# [4] = Cytotoxicity against human HepG2 cells after 72 hrs by CCK-8 assay; type: functional, cell-based; conditions: HepG2, 72 h; summary of the method: as §1
# [5] = Cytotoxicity against human OVCAR3 cells assessed as growth inhibition at 20 uM after 72 hrs by CCK-8 assay; type: functional; conditions: OVCAR-3, 72 h, read-out: GI; summary of the method: as §1
# [6] = Cytotoxicity against human HL60 cells after 72 hrs by CCK-8 assay; type: functional, cell-based; conditions: HL-60, 72 h; summary of the method: as §1
# [7] = Cytotoxicity against human Saos2 cells assessed as growth inhibition at 20 uM after 72 hrs by CCK-8 assay; type: functional; conditions: SAOS-2, 72 h, read-out: GI; summary of the method: as §1
# [8] = Cytotoxicity against human Saos2 cells after 72 hrs by CCK-8 assay; type: functional, cell-based; conditions: SAOS-2, 72 h; summary of the method: as §1
# [9] = Cytotoxicity against human HCT116 cells after 72 hrs by CCK-8 assay; type: functional, cell-based; conditions: HCT-116, 72 h; summary of the method: as §1
# [10] = Cytotoxicity against human HL60 cells assessed as growth inhibition at 20 uM after 72 hrs by CCK-8 assay; type: functional; conditions: HL-60, 72 h, read-out: GI; summary of the method: as §1
# [11] = Cytotoxicity against human HCT116 cells assessed as growth inhibition at 20 uM after 72 hrs by CCK-8 assay; type: functional; conditions: HCT-116, 72 h, read-out: GI; summary of the method: as §1
# [12] = Cytotoxicity against human L02 cells after 72 hrs by CCK-8 assay; type: toxicity, cell-based; summary of the method: as §1
# [13] = Cytotoxicity against human L02 cells; type: toxicity, cell-based
# [14] = Antitumor activity against human HepG2 cells assessed as growth inhibition at 20 uM after 72 hrs by CCK-8 assay; type: functional; conditions: HepG2, 72 h, read-out: GI; summary of the method: as §1
# [15] = Cytotoxicity against human SW480 cells assessed as growth inhibition at 20 uM after 72 hrs by CCK-8 assay; type: functional; conditions: SW480, 72 h, read-out: GI; summary of the method: as §1
# [16] = Cytotoxicity against human SW480 cells after 72 hrs by CCK-8 assay; type: functional, cell-based; conditions: SW480, 72 h; summary of the method: as §1
# [17] = Cytotoxicity against human L02 cells assessed as growth inhibition at 20 uM after 72 hrs by CCK-8 assay; type: toxicity, cell-based; conditions: read-out: GI; summary of the method: as §1
# [18] = Cytotoxicity against human MDA-MB-231 cells after 72 hrs by CCK-8 assay; type: functional, cell-based; conditions: MDA-MB-231, 72 h; summary of the method: as §1
# [19] = Cytotoxicity against human OVCAR3 cells after 72 hrs by CCK-8 assay; type: functional, cell-based; conditions: OVCAR-3, 72 h; summary of the method: as §1
compound,measurement,setting,value
CC(C)(C)OC(=O)/C=C1/C(=O)Nc2ccc(Cl)cc21,inhibition of growth at 20 µM,[1],87.6%
same,inhibition of growth at 20 µM,[2],87.6%
same,IC50,[3],6.48 µM
same,IC50,[4],8.99 µM
same,inhibition of growth at 20 µM,[5],59.4%
same,IC50,[6],3.16 µM
same,inhibition of growth at 20 µM,[7],82.3%
same,IC50,[8],6.51 µM
same,IC50,[9],5.5 µM
same,inhibition of growth at 20 µM,[10],94.9%
same,inhibition of growth at 20 µM,[11],89.7%
same,IC50 at 72 h,[12],4.72 µM
same,IC50,[13],6.18 µM
same,inhibition of growth at 20 µM,[14],87.1%
same,inhibition of growth at 20 µM,[15],78.5%
same,IC50,[16],5.49 µM
same,"inhibition at 72 h, 20 µM",[17],63.3%
same,IC50,[18],3.11 µM
same,IC50,[19],19 µM
